Experimental data published in ChEMBL document CHEMBL1132966, “Conformationally constrained analogues of diacylglycerol (DAG). 16. How much structural complexity is necessary for recognition and high binding affinity to protein kinase C?” (J Med Chem, 2000).

Legend:
[1] = biological target: T1, Protein kinase C alpha type (Homo sapiens, UniProt P17252); assay: Binding Affinity against protein kinase C alpha
[2] = biological target: T1, Protein kinase C alpha type
C3H 10T1/2 = assay: Tested for inhibition of EGF(epidermal growth factor) to C3H10T1/2 cells.; assay type: functional; settings: Mus musculus, read-out: ED50 (the source's name)
Summary of the method: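 C3H10T1/2 cells were plated at 2.5×10^5/well in MEM with 10% FBS and grown 2 days at 37 °C, 5% CO2. Cells were pretreated 60 min at 37 °C with ligand in MEM/BSA/25 mM BES pH 7.2 (DMSO <0.1% final). Cells were lysed in NaOH and bound counts measured. Background was taken with 1 μg/well unlabeled EGF. Six concentrations were run in triplicate, and ID50 is the mean of three experiments.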

Homo sapiens = organism: Homo sapiens; assay: Tested for growth inhibition against Breast Hs 578.T.; assay type: functional
Summary of the method: (§1)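 GI50 is interpolated from the NCI cell-panel screen. It is the concentration (M) at which percentage growth is inhibited by 50% in the named line.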

[3] = test system: Panel NCI-60 (60 carcinoma cell lines); assay: Tested for growth inhibition against MG-MID(full panel of cells); assay type: functional; settings: Homo sapiens
Summary of the method: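 MG-MID is the calculated mean of the GI50 concentrations (M) across the entire NCI cell panel. Each GI50 is the interpolated concentration (M) giving 50% growth inhibition.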

COLO 205 = assay: Tested for growth inhibition against COLO 205 cells.; assay type: functional; settings: Homo sapiens; summary of the method: as §1
K562 = assay: Tested for growth inhibition against Leukemia K-562 cells.; assay type: functional; settings: Homo sapiens; summary of the method: as §1

Row | Ki [1] [µM] | SMILES | EC50 (C3H 10T1/2) [µM] | further results
1 | 0.0059 | CCCCCCCC(=O)OC[C@]1(CO)C/C(=C\CC(C(C)C)C(C)C)C(=O)O1 |  | 
2 | 0.123 | CC(=O)OCC1(CO)C/C(=C/CC(C(C)C)C(C)C)C(=O)O1 (centres undefined) |  | 
3 | 0.409 | CC(=O)OCC1(CO)C/C(=C\C=C(C(C)C)C(C)C)C(=O)O1 (centres undefined) |  | 
4 | 0.0073 | CCCCC/C=C1/CC(CO)(COC(=O)CC(C(C)C)C(C)C)OC1=O (centres undefined) | 0.13 | ED50 [2]: 0.34 µM
5 | 0.011 | CCCCCCCC/C=C\CCCCCCC/C=C1/C[C@](/C=C/C(=O)OC)(CO)OC1=O | 0.33 | ED50 [2]: 1.07 µM
6 | 0.0295 | CCCCCCOC(=O)/C=C/[C@]1(CO)C/C(=C\CC(C(C)C)C(C)C)C(=O)O1 |  | 
7 | 0.019 | CCCC(=O)OCC1(CO)C/C(=C/CC(C(C)C)C(C)C)C(=O)O1 (centres undefined) | 0.82 | ED50 [2]: 1.95 µM
8 | 0.0023 | CCCCCCCCCC(=O)OCC1(CO)C/C(=C/CC(C(C)C)C(C)C)C(=O)O1 (centres undefined) | 1.17 | GI50 (Homo sapiens): 27 µM; ED50 [2]: 0.66 µM; GI50 [3]: 44 µM; GI50 (COLO 205): 18 µM; GI50 (K562): 9.2 µM
9 |  | CC(C)C(C/C=C1\CC(CO)(COC(=O)CC(C(C)C)C(C)C)OC1=O)C(C)C (centres undefined) | 0.14 | GI50 (Homo sapiens): 12 µM; ED50 [2]: 0.68 µM; GI50 (COLO 205): 1.6 µM; GI50 (K562): 1.5 µM
10 | 0.024 | CCC/C=C1/CC(CO)(COC(=O)CC(C(C)C)C(C)C)OC1=O (centres undefined) |  | 
11 | 0.138 | C/C=C1\CC(CO)(COC(=O)CC(C(C)C)C(C)C)OC1=O (centres undefined) |  | 
12 | 0.0035 | CCCCCCCC(=O)OC[C@]1(CO)C/C(=C/CC(C(C)C)C(C)C)C(=O)O1 |  | 
13 | 0.012 | CCCCCC(=O)OCC1(CO)C/C(=C/C=C(C(C)C)C(C)C)C(=O)O1 (centres undefined) |  | 
14 | 0.0035 | CCCCCCOC(=O)/C=C/[C@]1(CO)C/C(=C/CC(C(C)C)C(C)C)C(=O)O1 | 0.14 | ED50 [2]: 0.95 µM
15 | 0.39 | CC(=O)OCC1(CO)C/C(=C/C=C(C(C)C)C(C)C)C(=O)O1 (centres undefined) |  | 
16 | 0.0095 | CCCCCCCCC/C=C1\CC(CO)(COC(=O)CC(C(C)C)C(C)C)OC1=O (centres undefined) |  | 

Row | Ki [1] [µM] | SMILES | EC50 (C3H 10T1/2) [µM] | further results
17 | 0.164 | C/C=C1/CC(CO)(COC(=O)CC(C(C)C)C(C)C)OC1=O (centres undefined) |  | 
18 | 0.0059 | CCCCCC(=O)OCC1(CO)C/C(=C/CC(C(C)C)C(C)C)C(=O)O1 (centres undefined) | 2.22 | ED50 [2]: 2.33 µM
19 |  | CC(C)C(C/C=C1/CC(CO)(COC(=O)CC(C(C)C)C(C)C)OC1=O)C(C)C (centres undefined) | 0.17 | GI50 (Homo sapiens): 0.026 µM; ED50 [2]: 0.55 µM; GI50 [3]: 3.2 µM; GI50 (COLO 205): 0.025 µM; GI50 (K562): 0.021 µM
20 | 0.0084 | CCCCCC(=O)OCC1(CO)C/C(=C\C=C(C(C)C)C(C)C)C(=O)O1 (centres undefined) |  | 
21 | 0.013 | CCCCCCCCC/C=C1/CC(CO)(COC(=O)CC(C(C)C)C(C)C)OC1=O (centres undefined) | 0.37 | GI50 (Homo sapiens): 0.058 µM; ED50 [2]: 0.43 µM; GI50 [3]: 4.7 µM; GI50 (COLO 205): 0.071 µM; GI50 (K562): 0.14 µM
22 | 0.011 | CCCCCC(=O)OCC1(CO)C/C(=C\CC(C(C)C)C(C)C)C(=O)O1 (centres undefined) |  | 
23 | 0.054 | CCCC(=O)OCC1(CO)C/C(=C\CC(C(C)C)C(C)C)C(=O)O1 (centres undefined) |  | 
24 | 0.0055 | CCCCC/C=C1\CC(CO)(COC(=O)CC(C(C)C)C(C)C)OC1=O (centres undefined) |  | 
25 | 0.051 | CCCC(=O)OCC1(CO)C/C(=C\C=C(C(C)C)C(C)C)C(=O)O1 (centres undefined) |  | 
26 | 0.068 | CCCC(=O)OCC1(CO)C/C(=C/C=C(C(C)C)C(C)C)C(=O)O1 (centres undefined) |  | 
27 | 0.028 | CCC/C=C1\CC(CO)(COC(=O)CC(C(C)C)C(C)C)OC1=O (centres undefined) |  | 
28 | 0.0066 | CCCCCCCCCC(=O)OCC1(CO)C/C(=C\CC(C(C)C)C(C)C)C(=O)O1 (centres undefined) |  | 
29 |  | CCCC(=O)O[C@@H]1[C@@H](C)[C@@]2(O)[C@@H](C=C(CO)C[C@]3(O)C(=O)C(C)=C[C@@H]23)[C@@H]2C(C)(C)[C@]12OC(=O)CCC | 0.02 | 
30 |  | CC(=O)O[C@@]12C[C@@H](C)[C@@]3(O)[C@@H](C=C(CO)C[C@]4(O)C(=O)C(C)=C[C@@H]34)[C@@H]1C2(C)C [PROSTRATIN] |  | GI50 (Homo sapiens): 0.79 µM; GI50 [3]: 7 µM; GI50 (COLO 205): 1.9 µM
31 | 0.359 | CC(=O)OCC1(CO)C/C(=C\CC(C(C)C)C(C)C)C(=O)O1 (centres undefined) |  | 
